Measured values as given in ChEMBL document CHEMBL3792351, “Synthesis and anti-inflammatory activity evaluation of a novel series of 6-phenoxy-[1,2,4]triazolo[3,4-a]phthalazine-3-carboxamide derivatives” (Bioorg Med Chem Lett, 2016).
Activity calls are given as the source filed them. The calls are words filed in the database; no cut-off is given here.

Assays:
HeLa [1] = test: Inhibition of TNFalpha-induced NFkappaB (unknown origin) activation expressed in human HeLa cells at 100 uM pre-incubated for 8 hrs followed by stimulation with TNFalpha for 8 hrs by luciferase reporter assay; assay type: cell-based
In short: (§1)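 HeLa cells transiently transfected 48 h with NF-κB-dependent luciferase reporter, pretreated 8 h with compounds (100 μM screen or indicated concentrations), then TNF-α (10 ng/ml) 8 h; luciferase activity read. Mean ± standard deviation, three independent experiments; compared with TNF-α-stimulated cells.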

HeLa [2] = test: Cytotoxicity against human HeLa cells assessed as cell viability at 100 uM after 24 hrs by MTT assay; assay type: cell-based
In short: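 HeLa cells treated with compounds at indicated concentrations for 24 h; viability by MTT. Mean ± standard deviation of three independent experiments.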

HeLa [3] = test: Inhibition of TNFalpha-induced NFkappaB (unknown origin) activation expressed in human HeLa cells pre-incubated for 8 hrs followed by stimulation with TNFalpha for 8 hrs by luciferase reporter assay; assay type: cell-based; in short: as §1
Mus musculus [4] = test: Antiinflammatory activity in Kunming mouse assessed as inhibition of xylene-induced ear edema at 50 mg/kg, po administered 5 hrs before xylene challenge measured after 30 mins relative to vehicle treated control; assay type: functional
In short: (§2)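 Kunming mice (18-22 g), xylene ear edema; compound given orally at 1, 2, 3, 4, 5 or 6 h before xylene application. Inhibition (%) vs vehicle control group at the corresponding time; p<0.05 vs vehicle.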

Mus musculus [5] = test: Antiinflammatory activity in Kunming mouse assessed as inhibition of xylene-induced ear edema at 50 mg/kg, po administered 2 hrs before xylene challenge measured after 30 mins relative to vehicle treated control; assay type: functional; in short: as §2
Mus musculus [6] = test: Antiinflammatory activity in Kunming mouse assessed as inhibition of xylene-induced ear edema at 50 mg/kg, po administered 6 hrs before xylene challenge measured after 30 mins relative to vehicle treated control; assay type: functional; in short: as §2
Mus musculus [7] = test: Antiinflammatory activity in Kunming mouse assessed as inhibition of xylene-induced ear edema at 50 mg/kg, po administered 4 hrs before xylene challenge measured after 30 mins relative to vehicle treated control; assay type: functional; in short: as §2
Mus musculus [8] = test: Antiinflammatory activity in Kunming mouse assessed as inhibition of xylene-induced ear edema at 50 mg/kg, ip administered 0.5 hrs before xylene challenge measured after 30 mins relative to vehicle treated control; assay type: functional
In short: (§3)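 Xylene-induced ear edema, Kunming mice (18-22 g), 8 per group; drug-treated, indomethacin and normal control groups; single i.p. dose. Edema reported in mg (mean ± SEM), inhibition rate (%) vs DMSO vehicle group; p<0.05 vs vehicle.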

Mus musculus [9] = test: Antiinflammatory activity in Kunming mouse assessed as inhibition of xylene-induced ear edema at 50 mg/kg, po administered 3 hrs before xylene challenge measured after 30 mins relative to vehicle treated control; assay type: functional; in short: as §2
Mus musculus [10] = test: Antiinflammatory activity in Kunming mouse assessed as inhibition of xylene-induced ear edema at 50 mg/kg, po administered 1 hr before xylene challenge measured after 30 mins relative to vehicle treated control; assay type: functional; in short: as §2
Mus musculus [11] = test: Antiinflammatory activity in Kunming mouse assessed as inhibition of xylene-induced ear edema at 100 mg/kg, po administered 6 hrs before xylene challenge measured after 30 mins relative to vehicle treated control; assay type: functional
Mus musculus [12] = test: Antiinflammatory activity in Kunming mouse assessed as inhibition of xylene-induced ear edema at 100 mg/kg, po administered 3 hrs before xylene challenge measured after 30 mins relative to vehicle treated control; assay type: functional
Mus musculus [13] = test: Antiinflammatory activity in Kunming mouse assessed as inhibition of xylene-induced ear edema at 100 mg/kg, po administered 5 hrs before xylene challenge measured after 30 mins relative to vehicle treated control; assay type: functional
Mus musculus [14] = test: Antiinflammatory activity in Kunming mouse assessed as inhibition of xylene-induced ear edema at 100 mg/kg, ip administered 0.5 hrs before xylene challenge measured after 30 mins relative to vehicle treated control; assay type: functional; in short: as §3
Mus musculus [15] = test: Antiinflammatory activity in Kunming mouse assessed as inhibition of xylene-induced ear edema at 100 mg/kg, po administered 1 hr before xylene challenge measured after 30 mins relative to vehicle treated control; assay type: functional
Mus musculus [16] = test: Antiinflammatory activity in Kunming mouse assessed as inhibition of xylene-induced ear edema at 100 mg/kg, po administered 2 hrs before xylene challenge measured after 30 mins relative to vehicle treated control; assay type: functional
Mus musculus [17] = test: Antiinflammatory activity in Kunming mouse assessed as inhibition of xylene-induced ear edema at 100 mg/kg, po administered 4 hrs before xylene challenge measured after 30 mins relative to vehicle treated control; assay type: functional

COc1ccc(Oc2nn3c(C(N)=O)nnc3c3ccccc23)cc1
inhibition (HeLa [1]): Active

NC(=O)c1nnc2c3ccccc3c(Oc3ccc(Cl)cc3Cl)nn12
Activity (HeLa [2]): Toxic
inhibition (HeLa [1]): Active
inhibition (HeLa [3]): Dose-dependent effect

Cc1ccccc1Oc1nn2c(C(N)=O)nnc2c2ccccc12
inhibition (HeLa [1]): Active

NC(=O)c1nnc2c3ccccc3c(Oc3ccccc3F)nn12
inhibition (HeLa [1]): Active

NC(=O)c1nnc2c3ccccc3c(Oc3cccc(F)c3)nn12
inhibition (HeLa [1]): Active

NC(=O)c1nnc2c3ccccc3c(Oc3cccc(Cl)c3)nn12
inhibition (HeLa [1]): Active

NC(=O)c1nnc2c3ccccc3c(Oc3ccc(Br)cc3)nn12
inhibition (HeLa [1]): Active

NC(=O)c1nnc2c3ccccc3c(Oc3ccc(F)cc3)nn12
inhibition (HeLa [1]): Active

Cc1cccc(Oc2nn3c(C(N)=O)nnc3c3ccccc23)c1
inhibition in vivo at 50 mg/kg (Mus musculus [4]): 22.4%
Activity (HeLa [2]): Non-toxic
inhibition in vivo at 50 mg/kg (Mus musculus [5]): 8.92%
inhibition in vivo at 50 mg/kg (Mus musculus [6]): 8.19%
inhibition (HeLa [1]): Active
inhibition in vivo at 50 mg/kg (Mus musculus [7]): 38.9%
inhibition in vivo at 50 mg/kg (Mus musculus [8]): 58.2%
inhibition in vivo at 50 mg/kg (Mus musculus [9]): 22.7%
inhibition in vivo at 50 mg/kg (Mus musculus [10]): 5.63%
inhibition (HeLa [3]): Dose-dependent effect

NC(=O)c1nnc2c3ccccc3c(Oc3ccc(Cl)cc3)nn12
inhibition (HeLa [1]): Active

COc1ccc2c(c1)c(CC(=O)O)c(C)n2C(=O)c1ccc(Cl)cc1 [INDOMETHACIN]
inhibition in vivo at 100 mg/kg (Mus musculus [11]): 29.6%
inhibition in vivo at 100 mg/kg (Mus musculus [12]): 27.7%
inhibition in vivo at 100 mg/kg (Mus musculus [13]): 53.5%
inhibition in vivo at 100 mg/kg (Mus musculus [14]): 59.2%
inhibition in vivo at 100 mg/kg (Mus musculus [15]): 19.1%
inhibition in vivo at 100 mg/kg (Mus musculus [16]): 22.5%
inhibition in vivo at 100 mg/kg (Mus musculus [17]): 63.4%

Cc1ccc(Oc2nn3c(C(N)=O)nnc3c3ccccc23)cc1
inhibition (HeLa [1]): Active

Cc1cccc2c3c(ccc12)C1=C(C(=O)C3=O)[C@@H](C)CO1
inhibition (HeLa [1]): Active
